According to ChEMBL document CHEMBL1155279, “1,5-Diaryl-2-ethyl pyrrole derivatives as antimycobacterial agents: design, synthesis, and microbiological evaluation” (Eur J Med Chem, 2009):
Values after ≈ are worked out from the molar mass of the structure shown.

test system: Mycobacterium tuberculosis; assay: Antimycobacterial activity against rifampicin-resistant Mycobacterium tuberculosis ATCC 35838 by twofold agar dilution method; assay type: functional
How it was run: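 Twofold agar dilution in Middlebrook 7H11 agar with 10% OADC (oleic acid, albumin, dextrose). Compounds dissolved in DMSO at 5 mg/mL (one in ethanol at 6 mg/mL), stock, stored cold. MIC determined for each strain. Strains: M. tuberculosis CIP 103471, H37Rv ATCC 27294, rifampicin-resistant ATCC 35838, M. avium CIP 103317.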

Point of comparison: `CCc1c(CN2CCSCC2)cc(-c2ccc(C)cc2)n1-c1ccc(F)cc1`, MIC 0.25 µg/mL (≈ 0.634 µM). Against it:
- CN[C@@H]1[C@H](O[C@H]2[C@H](O[C@H]3[C@H](O)[C@@H](O)[C@H](N=C(N)N)[C@@H](O)[C@@H]3N=C(N)N)O[C@@H](C)[C@]2(O)C=O)O[C@@H](CO)[C@H](O)[C@H]1O [STREPTOMYCIN] — 2-fold higher, 0.5 µg/mL (≈ 0.86 µM)
- CCc1c(CN2CCN(C)CC2)cc(-c2ccc(Cl)cc2)n1-c1ccc(Cl)cc1 — 16-fold higher, 4 µg/mL (≈ 9.34 µM)
- CCc1c(CN2CCSCC2)cc(-c2ccc(F)cc2)n1-c1ccccc1F — 8-fold higher, 2 µg/mL (≈ 5.02 µM)
- CCc1c(CN2CCSCC2)cc(-c2ccccc2F)n1-c1ccccc1F — 32-fold higher, 8 µg/mL (≈ 20.1 µM)
- CCc1c(CN2CCSCC2)cc(-c2ccccc2)n1-c1ccccc1 — 16-fold higher, 4 µg/mL (≈ 11 µM)
- CO[C@H]1/C=C/O[C@@]2(C)Oc3c(C)c(O)c4c(O)c(c(/C=N/N5CCN(C)CC5)c(O)c4c3C2=O)NC(=O)/C(C)=C\C=C\[C@H](C)[C@H](O)[C@@H](C)[C@@H](O)[C@@H](C)[C@H](OC(C)=O)[C@@H]1C [RIFAMPIN] — higher, > 100 µg/mL
- CCc1c(CN2CCSCC2)cc(-c2ccc(F)cc2)n1-c1ccccc1 — 4-fold higher, 1 µg/mL (≈ 2.63 µM)
- CCc1c(CN2CCSCC2)cc(-c2ccccc2)n1-c1ccc(F)cc1 — 16-fold higher, 4 µg/mL (≈ 10.5 µM)
